Test results reported in ChEMBL document CHEMBL4270524, “Enhanced antimalarial activity of plasmepsin V inhibitors by modification of the P2 position of PEXEL peptidomimetics” (Eur J Med Chem, 2018).
Active and inactive are the calls of the source. The rule behind the calls is not given here. Square brackets hold non-standard residues; d marks the D form. Peptide text beside a SMILES is read from it. * marks the point of attachment. Sta = CC(C)C[C@H](N)[C@@H](O)CC(=O)O; Gly(cPent) = N[C@H](C(=O)O)C1CCCC1; NHPhenethyl = c1ccc(CCN*)cc1; Phg = N[C@H](C(=O)O)c1ccccc1; Tle = CC(C)(C)[C@H](N)C(=O)O; Abu = CC[C@H](N)C(=O)O; Cbz = O=C(OCc1ccccc1)*

Columns and labels:
[1] = test system: HepG2; assay: Cytotoxicity against human HepG2 cells after 48 hrs by CellTiter-Glo assay; format: functional, cell-based; conditions: HepG2, 48 h
Summary of the method: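 Cells kept in DMEM with 10% FCS at 37 °C, 5% CO2. 1 × 10^4 cells seeded per well and exposed to a 10-point compound titration for 48 h at 37 °C. Viability normalised to DMSO (100%) and 10 µM bortezomib (0%). EC50 given as mean and SD of three experiments.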

[2] = test system: Plasmodium falciparum; assay: Antiplasmodial activity against ring-stage Plasmodium falciparum 3D7 assessed as reduction in parasite viability after 72 hrs by LDH assay; format: functional, organism-based; conditions: 3D7, 72 h
Summary of the method: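 Sorbitol-synchronised early ring-stage parasites grown in RPMI-HEPES with L-glutamine and Albumax II, exposed to ten-point compound titrations in DMSO (≤0.02% final) for 72 h. Parasitemia read by LDH activity (NADH consumption) relative to DMSO control. EC50 from 4-parameter variable-slope sigmoidal fit; means and SD of three independent experiments.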

[3] = Inhibition of recombinant Plasmodium vivax plasmepsin 5 expressed in High five insect cells using DABCYLRNKRTLAQKQ-E-EDANS as substrate measured after 120 mins by fluorescence assay
Summary of the method: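 Enzyme purified by anti-FLAG affinity then Superdex 75 gel filtration. Each well held 2.5 ng enzyme and 12 µM (Km) substrate in 25 mM Tris-HCl/25 mM MES pH 6.4 with 0.005% Tween-20 and 1% DMSO final. Ten-point 1-in-3 compound dilutions. Fluorescence read at ex 340/em 495 nm. IC50 from four-parameter fit constrained to 0 and 100%; mean and SD, n=3.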

[4] = molecular target: Plasmepsin V (Plasmodium falciparum (isolate 3D7)) (UniProt Q8I6Z5); assay: Inhibition of plasmepsin 5 in Plasmodium falciparum 3D7 co-expressing PfEMP3-GFP infected in human erythrocytes assessed as accumulation of uncleaved PfEMP3-GFP after 3 hrs by immunoblot analysis; format: cell-based
Summary of the method: (§1)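 Parasites cultured in O+ erythrocytes at 4% haematocrit in RPMI 1640 with 25 mM HEPES pH 7.4, 0.2% bicarbonate, 0.5% Albumax II under 5% CO2/5% O2 gas at 37 °C. Magnet-purified 24–34 h trophozoites treated 3 h at 37 °C; DMSO vehicle control. Saponin-lysed pellets run on SDS-PAGE and probed with anti-GFP, with HSP70 as loading control. ECL read-out, quantified by densitometry.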

[5] = molecular target: Plasmepsin V (Plasmodium falciparum (isolate 3D7)) (UniProt Q8I6Z5); assay: Inhibition of plasmepsin 5 in Plasmodium falciparum 3D7 co-expressing PfEMP3-GFP infected in human erythrocytes assessed as accumulation of uncleaved PfEMP3-GFP at 1 to 20 uM after 3 hrs by immunoblot analysis; format: cell-based; summary of the method: as §1

Chain of Plasmepsin V (Plasmodium falciparum (isolate 3D7)) (Q8I6Z5 whole entry, looked up): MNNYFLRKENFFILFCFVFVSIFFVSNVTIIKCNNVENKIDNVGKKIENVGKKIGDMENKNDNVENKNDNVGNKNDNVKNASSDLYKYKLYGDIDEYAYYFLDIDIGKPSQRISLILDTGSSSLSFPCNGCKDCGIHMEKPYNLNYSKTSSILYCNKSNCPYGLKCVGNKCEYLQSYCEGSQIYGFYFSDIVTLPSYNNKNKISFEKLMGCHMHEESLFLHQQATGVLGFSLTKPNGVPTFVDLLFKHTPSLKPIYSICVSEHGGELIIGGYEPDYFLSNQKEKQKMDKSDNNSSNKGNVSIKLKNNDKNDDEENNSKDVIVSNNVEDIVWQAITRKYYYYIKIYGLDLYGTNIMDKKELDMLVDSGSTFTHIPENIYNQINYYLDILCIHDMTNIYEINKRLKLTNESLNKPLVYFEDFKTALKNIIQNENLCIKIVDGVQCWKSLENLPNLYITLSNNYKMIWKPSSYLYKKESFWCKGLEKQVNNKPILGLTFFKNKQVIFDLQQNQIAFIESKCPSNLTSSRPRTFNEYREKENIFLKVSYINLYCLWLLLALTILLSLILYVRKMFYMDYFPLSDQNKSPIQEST

Row | inhibition [4] | inhibition [5] | Structure (SMILES) | EC50 [1] | EC50 [2] | IC50 [3]
1 |  |  | CC(C)C[C@H](NC(=O)[C@H](CCCNC(=N)N)NC(=O)OCc1ccccc1)C(=O)N[C@@H](CC(C)C)[C@@H](O)CC(=O)NCCc1ccccc1 (Cbz-Arg-Leu-[Sta]-NHPhenethyl) | > 40000 nM | 5000 nM | 165 nM
2 |  |  | CC(C)C[C@H](NC(=O)[C@@H](NC(=O)[C@H](CCCNC(=N)N)NC(=O)OCc1ccccc1)C1CCCC1)[C@@H](O)CC(=O)NCCc1ccccc1 (Cbz-Arg-[Gly(cPent)]-[Sta]-NHPhenethyl) | > 40000 nM | 2730 nM | 55 nM
3 |  |  | CC[C@H](C)[C@H](NC(=O)[C@H](CCONC(=N)N)NC(=O)OCc1ccccc1)C(=O)N[C@@H](CC(C)C)[C@@H](O)CC(=O)NCCc1ccccc1 |  | 180 nM | 16 nM
4 | Active |  | CC(C)C[C@H](NC(=O)[C@@H](NC(=O)[C@H](CCONC(=N)N)NC(=O)OCc1ccccc1)C1CCCCC1)[C@@H](O)CC(=O)NCCc1ccccc1 | > 40000 nM | 90 nM | 5 nM
5 |  |  | CC[C@H](C)[C@H](NC(=O)[C@H](CCCNC(=N)N)NC(=O)OCc1ccccc1)C(=O)N[C@@H](CC(C)C)[C@@H](O)CC(=O)NCCc1ccccc1 (Cbz-Arg-Ile-[Sta]-NHPhenethyl) |  | 1030 nM | 26 nM
6 |  | Active | CC(C)C[C@H](NC(=O)[C@@H](NC(=O)[C@H](CCCNC(=N)N)NC(=O)OCc1ccccc1)c1ccccc1)[C@@H](O)CC(=O)NCCc1ccccc1 (Cbz-Arg-[Phg]-[Sta]-NHPhenethyl) | > 40000 nM | 1360 nM | 24 nM
7 |  | Active | CC(C)C[C@H](NC(=O)[C@@H](NC(=O)[C@H](CCONC(=N)N)NC(=O)OCc1ccccc1)c1ccccc1)[C@@H](O)CC(=O)NCCc1ccccc1 | > 40000 nM | 70 nM | 3 nM
8 |  |  | CC(C)C[C@H](NC(=O)[C@H](Cc1ccccc1)NC(=O)[C@H](CCCNC(=N)N)NC(=O)OCc1ccccc1)[C@@H](O)CC(=O)NCCc1ccccc1 (Cbz-Arg-Phe-[Sta]-NHPhenethyl) | > 40000 nM | > 10000 nM | 3120 nM
9 |  |  | CC[C@H](NC(=O)[C@H](CCCNC(=N)N)NC(=O)OCc1ccccc1)C(=O)N[C@@H](CC(C)C)[C@@H](O)CC(=O)NCCc1ccccc1 (Cbz-Arg-[Abu]-[Sta]-NHPhenethyl) | > 40000 nM | 3140 nM | 507 nM
10 |  |  | CC(C)C[C@H](NC(=O)[C@@H](NC(=O)[C@H](CCCNC(=N)N)NC(=O)OCc1ccccc1)C(C)(C)O)[C@@H](O)CC(=O)NCCc1ccccc1 | > 40000 nM | > 10000 nM | 3010 nM
11 |  |  | O[C@@H](c1cc(C(F)(F)F)nc2c(C(F)(F)F)cccc12)[C@H]1CCCCN1 [(S,R)-MEFLOQUINE] | 9800 nM | 13 nM | 
12 |  |  | CCN(CC)CCCC(C)Nc1ccnc2cc(Cl)ccc12 (stereo not drawn) [CHLOROQUINE] | 10100 nM | 6 nM | 
13 |  |  | CC(C)C[C@H](NC(=O)[C@@H](NC(=O)[C@H](CCCNC(=N)N)NC(=O)OCc1ccccc1)C(C)(C)C)[C@@H](O)CC(=O)NCCc1ccccc1 (Cbz-Arg-[Tle]-[Sta]-NHPhenethyl) | > 40000 nM | > 10000 nM | 6700 nM
